pEC50, pIC50: −log10 of the molar value. Active and inactive are the calls of the source. The rule behind the calls is not given here.
Experiments:
Ebolavirus [1] = experiment: Antiviral activity against Ebolavirus H. sapiens-wt/1995/Kikwit-9510621 infected in human HeLa cells assessed as inhibition of viral infection pretreated for 2 hrs followed by viral infection and measured after 48 hrs by EboV GP immunostaining based high content imaging analysis; format: functional, organism-based; conditions: for EC90 / pEC50: Orthoebolavirus, H. sapiens-wt/1995/Kikwit-9510621, HeLa; for pEC50: read-out: EC50
[2] = Cytotoxicity against human HeLa cells after 2 hrs by high content imaging analysis; format: cell-based
[3] = Selectivity index, ratio of CC50 for human HeLa cells to EC50 for Ebolavirus H. sapiens-wt/1995/Kikwit-9510621 infected in human HeLa cells; format: toxicity, cell-based; conditions: read-out: Ratio CC50/EC50
HeLa [4] = experiment: Induction of lysosomotropism in human HeLa cells infected with Ebolavirus assessed as increase in fluorescence intensity of acid compartments at 0.01 uM for 1 hr by Lysosensor DND189 staining based assay; format: functional, cell-based
Outline: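 HeLa cells were pretreated 1 h with compound (Bafilomycin A1 at 0.01 μM as acidification control), then stained with LysoSensor DND 189 for 10 min and washed. Live imaging at Ex/Em 443/505 nm. Fluorescence intensity per area was quantified by image analysis. Eight wells per point, about 3000 cells/well, mean ± SD, three independent experiments.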

HeLa [5] = experiment: Induction of lysosomotropism in human HeLa cells infected with Ebolavirus assessed as expansion of acid compartments at 0.01 uM for 2 hrs by acridine orange staining based assay; format: functional, cell-based
Outline: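 HeLa cells pretreated 2 h, then acridine orange for 30 min, washed and imaged. Total intensity and average area of acridine orange fluorescence quantified by high-content imaging. Mean ± SD of 8 wells, about 3000 cells each, three independent experiments.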

[6] = target: Cathepsin B (Homo sapiens) (UniProt P07858); experiment: Inhibition of cathepsin B activity in human HeLa cells at 0.01 uM after 12 hrs by magic red substrate based fluorescence assay; format: cell-based
Outline: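 HeLa cells were exposed to compound for 12 h, then given the Magic Red cathepsin B peptide reporter, washed, and imaged at Ex/Em 590/630. Total intensity and average area of red fluorescence were scored by high-content analysis. Eight wells per point, about 3000 cells/well, mean ± SD, three independent experiments.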

Ebolavirus [7] = experiment: Antiviral activity against Ebolavirus; format: functional, organism-based; conditions: Orthoebolavirus
Ebolavirus [8] = experiment: Antiviral activity against Ebolavirus infected in mouse assessed as protection against viral infection at 60 mg/kg/day relative to control; format: functional
[9] = Apparent permeability from apical to basolateral side in MDCK cells; format: ADME, cell-based, Canis lupus familiaris; conditions: dog
Outline: (§1)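 Apparent permeability measured in MDCK cell monolayers, apical→basolateral and basolateral→apical directions, three biological replicates.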

[10] = Apparent permeability from basolateral to apical side in MDCK cells; format: ADME, cell-based, Canis lupus familiaris; conditions: dog; outline: as §1
[11] = Stability in plasma (unknown origin) after 1 hr at 37 degC; format: ADME, cell-free; conditions: read-out: Stability
Outline: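 Compound was incubated in plasma for 1 h at 37 °C, and the percent remaining was reported.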

[12] = Solubility of the compound in pH 7.4 buffer by laser nephelometric method; format: physicochemical
Outline: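 Solubility at pH 7.4 was measured by laser nephelometry (light scattering), in triplicate.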

Cytochrome P450 3A4 [13] = target: T1, Cytochrome P450 3A4 (Homo sapiens, UniProt P08684); experiment: Inhibition of CYP3A4 (unknown origin) using 7-benzyloxyquinoline as substrate; format: ADME
T1 sequence (P08684 whole entry): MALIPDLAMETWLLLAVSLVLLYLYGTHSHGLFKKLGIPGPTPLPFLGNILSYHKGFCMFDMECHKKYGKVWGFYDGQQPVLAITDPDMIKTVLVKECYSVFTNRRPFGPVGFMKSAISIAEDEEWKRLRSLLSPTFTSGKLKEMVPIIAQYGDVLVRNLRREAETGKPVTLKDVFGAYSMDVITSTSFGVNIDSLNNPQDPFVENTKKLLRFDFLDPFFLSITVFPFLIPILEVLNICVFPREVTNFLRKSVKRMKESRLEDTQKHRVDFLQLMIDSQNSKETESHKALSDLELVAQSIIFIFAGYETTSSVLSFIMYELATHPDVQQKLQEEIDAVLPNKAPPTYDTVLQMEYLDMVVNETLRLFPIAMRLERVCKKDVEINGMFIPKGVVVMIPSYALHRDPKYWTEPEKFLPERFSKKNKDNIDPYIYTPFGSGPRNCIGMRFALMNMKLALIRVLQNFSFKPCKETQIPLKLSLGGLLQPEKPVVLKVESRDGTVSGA
Outline: (§2)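 CYP IC50 was taken from the net fluorescent signal after incubation at 37 °C for a set time with active cytochrome P450 enzyme and a fluorescent probe substrate.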

Cytochrome P450 3A4 [14] = target: T1, Cytochrome P450 3A4; experiment: Inhibition of CYP3A4 (unknown origin) using dibenzylfluorescein as substrate; format: ADME; outline: as §2
Cytochrome P450 3A4 [15] = target: T1, Cytochrome P450 3A4; experiment: Inhibition of CYP3A4 (unknown origin) using 7-benzyloxy-4-trifluoromethylcoumarin as substrate; format: ADME; outline: as §2
Cytochrome P450 2D6 = Cytochrome P450 2D6 (Homo sapiens, UniProt P10635); experiment: Inhibition of CYP2D6 (unknown origin) using 3-(2-(N, N-Diethyl-N-methylamino)ethyl)-7-Methoxy-4-Methylcoumarin as substrate; format: ADME; conditions: read-out: INH; outline: as §2
Cytochrome P450 2D6, sequence (P10635 whole entry): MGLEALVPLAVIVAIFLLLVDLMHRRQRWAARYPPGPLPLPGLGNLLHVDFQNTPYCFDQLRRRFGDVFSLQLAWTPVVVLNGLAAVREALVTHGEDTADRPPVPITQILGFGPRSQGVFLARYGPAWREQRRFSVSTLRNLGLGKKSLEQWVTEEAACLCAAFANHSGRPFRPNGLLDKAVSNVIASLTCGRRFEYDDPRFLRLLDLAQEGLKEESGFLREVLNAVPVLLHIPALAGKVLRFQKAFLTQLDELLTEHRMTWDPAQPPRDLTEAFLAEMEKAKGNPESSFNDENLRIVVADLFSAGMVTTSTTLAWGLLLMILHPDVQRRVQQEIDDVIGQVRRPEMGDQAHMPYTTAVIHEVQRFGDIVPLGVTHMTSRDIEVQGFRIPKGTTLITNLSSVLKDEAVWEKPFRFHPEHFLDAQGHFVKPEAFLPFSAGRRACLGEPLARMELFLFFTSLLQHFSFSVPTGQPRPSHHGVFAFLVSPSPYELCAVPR

Cytochrome P450 2C19 = Cytochrome P450 2C19 (Homo sapiens, UniProt P33261); experiment: Inhibition of CYP2C19 (unknown origin) using CEC as substrate; format: ADME; outline: as §2
Cytochrome P450 2C19, sequence (P33261 whole entry): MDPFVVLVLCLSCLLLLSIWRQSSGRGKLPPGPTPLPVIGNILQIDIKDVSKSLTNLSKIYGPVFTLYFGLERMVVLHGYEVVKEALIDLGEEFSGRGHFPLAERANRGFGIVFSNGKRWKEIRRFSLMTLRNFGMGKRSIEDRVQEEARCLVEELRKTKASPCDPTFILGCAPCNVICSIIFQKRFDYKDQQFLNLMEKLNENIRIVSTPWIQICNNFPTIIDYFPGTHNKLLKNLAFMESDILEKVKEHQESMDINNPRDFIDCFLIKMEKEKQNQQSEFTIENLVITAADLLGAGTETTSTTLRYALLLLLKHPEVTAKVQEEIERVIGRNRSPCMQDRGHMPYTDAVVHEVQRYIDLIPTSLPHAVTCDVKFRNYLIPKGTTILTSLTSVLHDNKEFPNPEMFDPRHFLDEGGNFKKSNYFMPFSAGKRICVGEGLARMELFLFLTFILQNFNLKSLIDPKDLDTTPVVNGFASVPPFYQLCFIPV

[16] = Clearance in mouse liver microsomes after 1 hr; format: ADME, Microsome; conditions: read-out: CLH
Outline: (§3)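 Substrate depletion with mouse or human liver microsomes, 1 h at 37 °C. Clearance (μL/min/mg) and half-life derived.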

[17] = Clearance in human liver microsomes after 1 hr; format: ADME, Microsome; conditions: read-out: CLH; outline: as §3
[18] = Half life in mouse liver microsomes; format: ADME, Microsome; outline: as §3
[19] = Half life in human liver microsomes; format: ADME, Microsome; outline: as §3
[20] = Solubility of the compound in deionized water; format: physicochemical

`OC(CNc1ccnc2c1ccc1c2ccc2c(NCCN3CCOCC3)ccnc21)CN1CCOCC1` (configuration not stated) showed an EC90 (Ebolavirus [1]) of 3.5 µM, a pEC50 (Ebolavirus [1]) of 6.22 and a CC50 at 2 h [2] greater than 10 µM. It also gave a selectivity ratio [3] greater than 16.7.

For `CO/C1=C\C(C)=C\[C@@H](C)[C@@H](O)[C@@H](C)C/C(C)=C/C=C/[C@H](OC)[C@@H]([C@@H](C)[C@@H](O)[C@H](C)[C@@]2(O)C[C@@H](O)[C@H](C)[C@@H](C(C)C)O2)OC1=O`, the Activity (HeLa [4]) was “Active”, the Activity (HeLa [5]) was “inactive” and the inhibition [6] was “Active”.

`CCN(CC)CCCNc1ccnc2cccnc12` showed a pEC50 (Ebolavirus [1]) of 5.00.

With `c1cnc2c(NCCCN3CCOCC3)ccnc2c1` the EC50 (Ebolavirus [1]) was “Not Active”.

`c1cc(NCCCCN2CCOCC2)c2nccc(NCCCCN3CCOCC3)c2n1` gave an EC90 (Ebolavirus [1]) of 9.9 µM, a pEC50 (Ebolavirus [1]) of 5.65 and a CC50 at 2 h [2] greater than 25 µM. For the same molecule, the selectivity ratio [3] was greater than 11.2.

In the case of `CN(C)CCOc1ccc(/C(=C(/CCCl)c2ccccc2)c2ccccc2)cc1` [TOREMIFENE], the pEC50 (Ebolavirus [7]) was 5.76 to 6.01 and the Activity (Ebolavirus [8]) was 50%.

Molecule `NCCCNc1ccnc2c1ccc1c2ccc2c(NCCCN)ccnc21` has an EC90 (Ebolavirus [1]) of 20.5 µM, a pEC50 (Ebolavirus [1]) of 5.00 and a CC50 at 2 h [2] greater than 10 µM. For the same molecule, the selectivity ratio [3] was greater than 1.

`CCN(CC)CCNc1ccnc2c(NCCN(CC)CC)ccnc12` gave an EC90 (Ebolavirus [1]) of 62.6 µM, a pEC50 (Ebolavirus [1]) of 4.85 and a CC50 at 2 h [2] greater than 25 µM. For the same molecule, the selectivity ratio [3] was greater than 1.8.

With `CC(C)NCC(O)COc1cccc2ccccc12` (configuration not stated) [PROPRANOLOL] the Papp A→B [9] was 37.7 to 39 ×10⁻⁶ cm/s and the Papp B→A [10] was 41.6 to 42.9 ×10⁻⁶ cm/s.

Work on `COc1cc2nc(N3CCN(C(=O)c4ccco4)CC3)nc(N)c2cc1OC` [PRAZOSIN] yielded a Papp A→B [9] of 27.6 to 30 ×10⁻⁶ cm/s and a Papp B→A [10] of 48.6 to 58.9 ×10⁻⁶ cm/s.

For `c1cc(NCCN2CCOCC2)c2nccc(NCCN3CCOCC3)c2n1`, the EC50 (Ebolavirus [1]) was “Not Active” and the CC50 at 2 h [2] was greater than 25 µM.

For `CCN(CC)CCCNc1ccnc2c(NCCCN(CC)CC)ccnc12`, the EC90 (Ebolavirus [1]) was 37.4 µM, the pEC50 (Ebolavirus [1]) was 5.32 and the CC50 at 2 h [2] was greater than 10 µM. For the same molecule, the selectivity ratio [3] was greater than 2, the remaining at 1 h [11] was greater than 85% and the solubility kinetic [12] was greater than 0.05 mg/mL. For the same molecule, the INH (Cytochrome P450 3A4 [13]) was greater than 10 µM, the INH (Cytochrome P450 3A4 [14]) was greater than 10 µM and the INH (Cytochrome P450 3A4 [15]) was greater than 10 µM. It also gave a pIC50 (Cytochrome P450 2D6) of less than 5.00, an INH (Cytochrome P450 2C19) greater than 10 µM and a microsomal CLint [16] of less than 23 µL/min/mg. The microsomal CLint [17] was less than 23 µL/min/mg, the half-life [18] was greater than 1 h and the half-life [19] was greater than 1 h. It also gave a solubility [20] of no less than 25 mg/mL.

For `OC(CNc1ccnc2cccnc12)CN1CCOCC1` (configuration not stated), the EC50 (Ebolavirus [1]) was “Not Active”.

Work on `CCN(CC)CCCC(C)Nc1ccnc2cccnc12` (configuration not stated) yielded a pEC50 (Ebolavirus [1]) of 5.00.
